The source made the active and inactive calls. The calls are words filed in the database; no cut-off is given here.
Legend:
Mus musculus [1] = experiment: Anticonvulsant activity in CF1 albino mouse assessed as inhibition of subcutaneous pentylenetetrazole-induced seizures at 30 mg/kg, ip after 0.5 hrs; type: functional, organism-based; set-up: dose 30 mg/kg
Summary of the method: (§1)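 Adult male CF no. 1 albino mice (18-25 g) dosed ip with compound suspended in 0.5% methylcellulose (0.01 mL/g). Convulsant: pentylenetetrazol dissolved in 0.9% saline as a 0.85% solution for mice, given subcutaneously.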

Mus musculus [2] = experiment: Anticonvulsant activity in CF1 albino mouse assessed as inhibition of subcutaneous pentylenetetrazole-induced seizures at 100 mg/kg, ip after 0.5 hrs; type: functional, organism-based; set-up: dose 100 mg/kg; summary of the method: as §1
Mus musculus [3] = experiment: Anticonvulsant activity in CF1 albino mouse assessed as inhibition of subcutaneous pentylenetetrazole-induced seizures at 300 mg/kg, ip after 0.5 hrs; type: functional, organism-based; set-up: dose 300 mg/kg; summary of the method: as §1
Mus musculus [4] = experiment: Anticonvulsant activity in CF1 albino mouse assessed as inhibition of subcutaneous pentylenetetrazole-induced seizures at 30 mg/kg, ip after 4 hrs; type: functional, organism-based; set-up: dose 30 mg/kg; summary of the method: as §1
Mus musculus [5] = experiment: Anticonvulsant activity in CF1 albino mouse assessed as inhibition of subcutaneous pentylenetetrazole-induced seizures at 100 mg/kg, ip after 4 hrs; type: functional, organism-based; set-up: dose 100 mg/kg; summary of the method: as §1
Mus musculus [6] = experiment: Teratogenic effect in SWV mouse assessed as resorptions at 729 mg/kg, ip administered on morning of day 8 of gestation; type: toxicity, organism-based; set-up: dose 729 mg/kg, route intraperitoneal; details: in vivo
Summary of the method: (§2)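 SWV inbred mice: two-month-old nulligravid females mated overnight with males and checked for vaginal plugs next morning; gestation onset taken as 10 p.m. the previous night. On gestation day 8.5 each dam got one ip injection, 0.55–2.7 mmol/kg, in 25% aqueous Cremophor EL (vehicle controls dosed alike), 10 μL/g body weight. Litters and implants tallied; resorptions and live fetuses reported as counts with percentages.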

Mus musculus [7] = experiment: Teratogenic effect in SWV mouse assessed as resorptions at 486 mg/kg, ip administered on morning of day 8 of gestation; type: toxicity, organism-based; set-up: dose 486 mg/kg, route intraperitoneal; details: in vivo; summary of the method: as §2
Mus musculus [8] = experiment: Teratogenic effect in SWV mouse assessed as resorptions at 294 mg/kg, ip administered on morning of day 8 of gestation; type: toxicity, organism-based; set-up: dose 294 mg/kg, route intraperitoneal; details: in vivo; summary of the method: as §2
Mus musculus [9] = experiment: Teratogenic effect in SWV mouse assessed as resorptions at 148 mg/kg, ip administered on morning of day 8 of gestation; type: toxicity, organism-based; set-up: dose 148 mg/kg, route intraperitoneal; details: in vivo; summary of the method: as §2
Mus musculus [10] = experiment: Teratogenic effect in SWV mouse assessed as fetuses with neural tube deffects at 486 mg/kg, ip administered on morning of day 8 of gestation; type: toxicity, organism-based; set-up: dose 486 mg/kg, route intraperitoneal; details: in vivo
Summary of the method: (§3)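 Two-month-old nulligravid SWV females were mated overnight and checked for vaginal plugs the next morning; gestation onset was set at 10 p.m. the previous night. On gestation day 8.5, each dam received a single ip injection (0.55-2.7 mmol/kg range) or vehicle (25% aqueous Cremophor EL) at 10 μL/g body weight. Litters were scored for implants, resorptions, live and dead fetuses, and fetuses with neural tube defects.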

Mus musculus [11] = experiment: Teratogenic effect in SWV mouse assessed as fetuses with neural tube deffects at 294 mg/kg, ip administered on morning of day 8 of gestation; type: toxicity, organism-based; set-up: dose 294 mg/kg, route intraperitoneal; details: in vivo; summary of the method: as §3
Mus musculus [12] = experiment: Teratogenic effect in SWV mouse assessed as fetuses with neural tube deffects at 148 mg/kg, ip administered on morning of day 8 of gestation; type: toxicity, organism-based; set-up: dose 148 mg/kg, route intraperitoneal; details: in vivo; summary of the method: as §3
Mus musculus [13] = experiment: Teratogenic effect in SWV mouse assessed as live fetuses at 729 mg/kg, ip administered on morning of day 8 of gestation; type: toxicity, organism-based; set-up: dose 729 mg/kg, route intraperitoneal; details: in vivo; summary of the method: as §2
Mus musculus [14] = experiment: Teratogenic effect in SWV mouse assessed as live fetuses at 486 mg/kg, ip administered on morning of day 8 of gestation; type: toxicity, organism-based; set-up: dose 486 mg/kg, route intraperitoneal; details: in vivo; summary of the method: as §2
Mus musculus [15] = experiment: Teratogenic effect in SWV mouse assessed as live fetuses at 294 mg/kg, ip administered on morning of day 8 of gestation; type: toxicity, organism-based; set-up: dose 294 mg/kg, route intraperitoneal; details: in vivo; summary of the method: as §3
Mus musculus [16] = experiment: Teratogenic effect in SWV mouse assessed as live fetuses at 148 mg/kg, ip administered on morning of day 8 of gestation; type: toxicity, organism-based; set-up: dose 148 mg/kg, route intraperitoneal; details: in vivo; summary of the method: as §3
Mus musculus [17] = experiment: Anticonvulsant activity in CF1 albino mouse assessed as inhibition of maximal electroshock-induced seizures at 30 mg/kg, ip after 0.5 hrs; type: functional, organism-based; set-up: dose 30 mg/kg
Summary of the method: (§4)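 Test compounds suspended in 0.5% methylcellulose and given ip to adult male CF no. 1 albino mice (18-25 g) at 0.01 mL/g body weight before maximal electroshock challenge.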

Mus musculus [18] = experiment: Anticonvulsant activity in CF1 albino mouse assessed as inhibition of maximal electroshock-induced seizures at 100 mg/kg, ip after 0.5 hrs; type: functional, organism-based; set-up: dose 100 mg/kg; summary of the method: as §4
Mus musculus [19] = experiment: Anticonvulsant activity in CF1 albino mouse assessed as inhibition of maximal electroshock-induced seizures at 300 mg/kg, ip after 0.5 hrs; type: functional, organism-based; set-up: dose 300 mg/kg; summary of the method: as §4
Mus musculus [20] = experiment: Anticonvulsant activity in CF1 albino mouse assessed as inhibition of maximal electroshock-induced seizures at 30 mg/kg, ip after 4 hrs; type: functional, organism-based; set-up: dose 30 mg/kg; summary of the method: as §4
Mus musculus [21] = experiment: Anticonvulsant activity in CF1 albino mouse assessed as inhibition of maximal electroshock-induced seizures at 300 mg/kg, ip after 4 hrs; type: functional, organism-based; set-up: dose 300 mg/kg; summary of the method: as §4
Mus musculus [22] = experiment: Anticonvulsant activity in CF1 albino mouse assessed as inhibition of subcutaneous pentylenetetrazole-induced seizures at 300 mg/kg, ip after 4 hrs; type: functional, organism-based; set-up: dose 300 mg/kg; summary of the method: as §1
Mus musculus [23] = experiment: Neurotoxicity in CF1 albino mouse assessed as motor impairment at 30 mg/kg, ip after 0.5 hrs; type: toxicity, organism-based; set-up: dose 30 mg/kg, route intraperitoneal; details: in vivo
Mus musculus [24] = experiment: Neurotoxicity in CF1 albino mouse assessed as motor impairment at 100 mg/kg, ip after 0.5 hrs; type: toxicity, organism-based; set-up: dose 100 mg/kg, route intraperitoneal; details: in vivo
Mus musculus [25] = experiment: Neurotoxicity in CF1 albino mouse assessed as motor impairment at 300 mg/kg, ip after 0.5 hrs; type: toxicity, organism-based; set-up: dose 300 mg/kg, route intraperitoneal; details: in vivo
Mus musculus [26] = experiment: Neurotoxicity in CF1 albino mouse assessed as motor impairment at 30 mg/kg, ip after 4 hrs; type: toxicity, organism-based; set-up: dose 30 mg/kg, route intraperitoneal; details: in vivo
Mus musculus [27] = experiment: Neurotoxicity in CF1 albino mouse assessed as motor impairment at 100 mg/kg, ip after 4 hrs; type: toxicity, organism-based; set-up: dose 100 mg/kg, route intraperitoneal; details: in vivo
Mus musculus [28] = experiment: Neurotoxicity in CF1 albino mouse assessed as motor impairment at 300 mg/kg, ip after 4 hrs; type: toxicity, organism-based; set-up: dose 300 mg/kg, route intraperitoneal; details: in vivo
Rattus norvegicus [29] = experiment: Anticonvulsant activity in po dosed rat assessed as inhibition of maximal electroshock-induced seizures
Rattus norvegicus [30] = experiment: Anticonvulsant activity in Sprague-Dawley rat assessed as inhibition of maximal electroshock-induced seizures at 30 mg/kg, po after 1 hr
Rattus norvegicus [31] = experiment: Anticonvulsant activity in Sprague-Dawley rat assessed as inhibition of maximal electroshock-induced seizures at 30 mg/kg, po after 2 hrs
Rattus norvegicus [32] = experiment: Anticonvulsant activity in Sprague-Dawley rat assessed as inhibition of maximal electroshock-induced seizures at 30 mg/kg, po after 4 hrs
Mus musculus [33] = experiment: Teratogenic effect in SWV mouse assessed as resorptions at 325 mg/kg, ip administered on morning of day 8 of gestation; type: toxicity, organism-based; set-up: dose 325 mg/kg, route intraperitoneal; details: in vivo
Mus musculus [34] = experiment: Teratogenic effect in SWV mouse assessed as resorptions at 164 mg/kg, ip administered on morning of day 8 of gestation; type: toxicity, organism-based; set-up: dose 164 mg/kg, route intraperitoneal; details: in vivo
Mus musculus [35] = experiment: Teratogenic effect in SWV mouse assessed as fetuses with neural tube deffects at 325 mg/kg, ip administered on morning of day 8 of gestation; type: toxicity, organism-based; set-up: dose 325 mg/kg, route intraperitoneal; details: in vivo
Mus musculus [36] = experiment: Teratogenic effect in SWV mouse assessed as live fetuses at 325 mg/kg, ip administered on morning of day 8 of gestation; type: toxicity, organism-based; set-up: dose 325 mg/kg, route intraperitoneal; details: in vivo
Mus musculus [37] = experiment: Teratogenic effect in SWV mouse assessed as live fetuses at 164 mg/kg, ip administered on morning of day 8 of gestation; type: toxicity, organism-based; set-up: dose 164 mg/kg, route intraperitoneal; details: in vivo
Rattus norvegicus [38] = species: Rattus norvegicus; experiment: Protective index, ratio of TD50 for rat to ED50 for maximal electroshock-induced rat seizure model
Rattus norvegicus [39] = experiment: Neurotoxicity in Sprague-Dawley rat assessed as motor impairment at 30 mg/kg, po after 0.25 to 4 hrs; details: in vivo
Rattus norvegicus [40] = experiment: Anticonvulsant activity in Sprague-Dawley rat assessed as inhibition of maximal electroshock-induced seizures at 30 mg/kg, po after 30 mins
Rattus norvegicus [41] = experiment: Anticonvulsant activity in Sprague-Dawley rat assessed as inhibition of maximal electroshock-induced seizures at 30 mg/kg, po after 15 mins

Compound | Activity (Mus musculus [1]) | Activity (Mus musculus [2]) | Activity (Mus musculus [3]) | Activity (Mus musculus [4]) | Activity (Mus musculus [5]) | Activity (Mus musculus [7]) [%] | Activity (Mus musculus [8]) [%] | Activity (Mus musculus [9]) [%] | Activity (Mus musculus [10]) [%] | Activity (Mus musculus [17]) | Activity (Mus musculus [20]) | Activity (Mus musculus [21]) | Activity (Mus musculus [22]) | Activity (Mus musculus [23]) | Activity (Mus musculus [24]) | Activity (Mus musculus [25]) | Activity (Mus musculus [26]) | Activity (Mus musculus [27]) | Activity (Mus musculus [28]) | ED50 (Rattus norvegicus [29]) [mg/kg] | other results
CCCC(C)C(=O)Nc1ccc(S(N)(=O)=O)cc1 (stereo not drawn) | inactive | inactive | inactive | inactive | inactive | 58.3 | 34.8 | 10 | 17 | inactive | inactive | Active | inactive | Non-toxic | Non-toxic | Non-toxic | Non-toxic | Non-toxic | Non-toxic | 10.8 | Activity (Mus musculus [6]): 92.5%; Activity (Mus musculus [11]): 5.6%; Activity (Mus musculus [12]): 3.2%; Activity (Mus musculus [13]): 7.5%; Activity (Mus musculus [14]): 41.7%; Activity (Mus musculus [15]): 65.2%; Activity (Mus musculus [16]): 90%; Activity (Mus musculus [18]): inactive; Activity (Mus musculus [19]): Active; Activity (Rattus norvegicus [30]): Active; Activity (Rattus norvegicus [31]): Active; Activity (Rattus norvegicus [32]): Active
CCCC(C(=O)Nc1ccc(S(N)(=O)=O)cc1)C(C)C (stereo not drawn) | inactive | inactive | inactive | inactive | inactive |  |  |  |  | inactive | inactive | Active | inactive | Non-toxic | Non-toxic | Non-toxic | Non-toxic | Non-toxic | Non-toxic | 41.5 | Activity (Mus musculus [33]): 35.4%; Activity (Mus musculus [34]): 10.3%; Activity (Mus musculus [35]): 2%; Activity (Mus musculus [36]): 64.6%; Activity (Mus musculus [37]): 100%; Activity (Mus musculus [18]): inactive; Activity (Mus musculus [19]): Active; Ratio TD50/ED50 (Rattus norvegicus [38]): >12; Activity (Rattus norvegicus [39]): Non-toxic; Activity (Rattus norvegicus [30]): Active; Activity (Rattus norvegicus [40]): inactive; Activity (Rattus norvegicus [41]): inactive
CC(C)(C)CC(=O)Nc1ccc(S(N)(=O)=O)cc1 | inactive | inactive | inactive | inactive | inactive | 8.9 | 8.4 | 8.6 | 15 | inactive | inactive | Active | inactive | Non-toxic | Non-toxic | Non-toxic | Non-toxic | Non-toxic | Non-toxic | 9.4 | Activity (Mus musculus [11]): 3.7%; Activity (Mus musculus [14]): 91.1%; Activity (Mus musculus [15]): 91.6%; Activity (Mus musculus [16]): 91.4%; Ratio TD50/ED50 (Rattus norvegicus [38]): >53.2; Activity (Rattus norvegicus [39]): Non-toxic; Activity (Rattus norvegicus [31]): Active; Activity (Rattus norvegicus [32]): Active

Source: ChEMBL document CHEMBL1155468, “Syntheses and evaluation of anticonvulsant profile and teratogenicity of novel amide derivatives of branched aliphatic carboxylic acids with 4-aminobenzensulfonamide” (J Med Chem, 2010)
